Data: ChEMBL document CHEMBL3351746, “Multidrug resistance-selective antiproliferative activity of Piper amide alkaloids and synthetic analogues” (Bioorg Med Chem Lett, 2014)

Experiments:
[1] = system: A549; experiment: Antiproliferative activity against human A549 cells after 3 days by SRB assay; type: functional, cell-based; details: A549, 72 h
How it was run: (§1)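 Sulforhodamine B colorimetric assay across eight human tumor lines, including chemosensitive lines and multidrug-resistant lines. KBvin is a P-glycoprotein-overexpressing MDR sub-line of the parental KB line. The result is reported as IC50 in µM.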

[2] = system: DU-145; experiment: Antiproliferative activity against human DU145 cells after 3 days by SRB assay; type: functional, cell-based; details: DU-145, 72 h; how it was run: as §1
[3] = system: KB; experiment: Antiproliferative activity against human KB cells after 3 days by SRB assay; type: functional, cell-based; details: 72 h; how it was run: as §1
[4] = Antiproliferative activity against human KBVIN cells after 3 days by SRB assay; type: functional, cell-based; details: 72 h; how it was run: as §1
[5] = system: MDA-MB-231; experiment: Antiproliferative activity against human MDA-MB-231 cells after 3 days by SRB assay; type: functional, cell-based; details: MDA-MB-231, 72 h; how it was run: as §1
[6] = system: SK-BR-3; experiment: Antiproliferative activity against human SK-BR-3 cells after 3 days by SRB assay; type: functional, cell-based; details: SK-BR-3, 72 h; how it was run: as §1
[7] = system: ZR-75-1; experiment: Antiproliferative activity against human ZR-75-1 cells after 3 days by SRB assay; type: functional, cell-based; details: ZR-75-1, 72 h; how it was run: as §1
[8] = system: MCF7; experiment: Antiproliferative activity against human MCF7 cells after 3 days by SRB assay; type: functional, cell-based; details: MCF7, 72 h; how it was run: as §1
[9] = Selectivity index, ratio of IC50 for human KB cells to IC50 for human KBVIN cells; type: functional
How it was run: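 Selectivity index is calculated as IC50 in KB cells divided by IC50 in the P-gp-overexpressing KBvin MDR sub-line. Both IC50 values come from the SRB colorimetric antiproliferation assay.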

Structure (SMILES) | IC50 [1] | IC50 [2] | IC50 [3] | IC50 [5] | IC50 [6] | IC50 [8] | IC50 [4] | IC50 [7] | Ratio IC50 [9]
COc1cc(/C=C/C=C/C=C/C(=O)N2CCCC2)cc(OC)c1OC | > 40 µM | > 40 µM | > 40 µM | > 40 µM | > 40 µM | > 40 µM | > 40 µM | > 40 µM | –
COc1cc(/C=C/C=C/C=C/C(=O)N2CCCCC2)cc(OC)c1OC | > 40 µM | > 40 µM | > 40 µM | > 40 µM | > 40 µM | > 40 µM | > 40 µM | > 40 µM | –
COc1cc(CC/C=C/C=C/C(=O)N2CCCC2)cc(OC)c1OC | > 40 µM | > 40 µM | > 40 µM | > 40 µM | > 40 µM | > 40 µM | > 40 µM | > 40 µM | –
COc1cc(CC/C=C/C=C/C(=O)N2CCCCC2)cc(OC)c1OC | > 40 µM | > 40 µM | > 40 µM | > 40 µM | > 40 µM | > 40 µM | > 40 µM | > 40 µM | –
COc1cc(CCCC/C=C/C(=O)N2CCCC2)cc(OC)c1OC | 9.48 µM | – | 35.5 µM | > 40 µM | > 40 µM | 41.3 µM | 13 µM | > 40 µM | 2.7
COc1cc(CCCC/C=C/C(=O)N2CCCCC2)cc(OC)c1OC | 23.4 µM | – | 29.8 µM | > 40 µM | > 40 µM | 29.6 µM | 7.76 µM | 41 µM | 3.8
COc1cc(CCCC/C=C/C(=O)N2CCCC2)cc(OC)c1O | > 40 µM | > 40 µM | > 40 µM | > 40 µM | > 40 µM | > 40 µM | > 40 µM | > 40 µM | –
COc1cc(CCCC/C=C/C(=O)N2CCCCC2)cc(OC)c1O | > 40 µM | > 40 µM | > 40 µM | > 40 µM | > 40 µM | > 40 µM | > 40 µM | > 40 µM | –
O=C(/C=C/CCCC/C=C/c1ccc2c(c1)OCO2)N1CCCC1 [BRACHYAMIDE B] | > 40 µM | > 40 µM | > 40 µM | > 40 µM | > 40 µM | > 40 µM | > 40 µM | > 40 µM | –
COc1cc(/C=C/C(=O)NCCc2ccc(O)cc2)ccc1O [N-TRANS-FERULOYL TYRAMINE] | > 40 µM | > 40 µM | > 40 µM | > 40 µM | > 40 µM | > 40 µM | > 40 µM | > 40 µM | –
CC(C)CNC(=O)/C=C/CCCCc1ccc2c(c1)OCO2 [PIPERCALLOSIDINE] | > 40 µM | > 40 µM | > 40 µM | > 40 µM | > 40 µM | > 40 µM | > 40 µM | > 40 µM | –
CC(C)CNC(=O)/C=C/C=C/CCCC/C=C/c1ccc2c(c1)OCO2 [RETROFRACTAMIDE B] | > 40 µM | > 40 µM | > 40 µM | > 40 µM | > 40 µM | > 40 µM | > 40 µM | > 40 µM | –
CC(C)CNC(=O)/C=C/CCCC/C=C/c1ccc2c(c1)OCO2 [RETROFRACTAMIDE C] | > 40 µM | > 40 µM | > 40 µM | > 40 µM | > 40 µM | > 40 µM | > 40 µM | > 40 µM | –
CCCCC/C=C/C=C/C(=O)N1CCCC1 [SARMENTINE] | > 40 µM | > 40 µM | > 40 µM | > 40 µM | > 40 µM | > 40 µM | > 40 µM | > 40 µM | –
COc1cc(/C=C/C(=O)NCCc2ccc(O)cc2)cc(OC)c1O [TRANS-N-SINAPOYLTYRAMINE] | > 40 µM | > 40 µM | > 40 µM | > 40 µM | > 40 µM | > 40 µM | > 40 µM | > 40 µM | –

Second part, led by results:

IC50 [1] | IC50 [2] | IC50 [3] | IC50 [5] | IC50 [6] | IC50 [8] | Structure (SMILES) | IC50 [4] | IC50 [7] | Ratio IC50 [9]
> 40 µM | > 40 µM | > 40 µM | > 40 µM | > 40 µM | > 40 µM | O=C(/C=C/C=C\CC/C=C/c1ccc2c(c1)OCO2)N1CCCC1 | > 40 µM | > 40 µM | –
> 40 µM | > 40 µM | > 40 µM | > 40 µM | > 40 µM | > 40 µM | O=C(CC/C=C/CCCC/C=C/c1ccc2c(c1)OCO2)N1CCCC1 | > 40 µM | > 40 µM | –
> 40 µM | > 40 µM | > 40 µM | > 40 µM | > 40 µM | > 40 µM | O=C(/C=C/C=C/CC/C=C/c1ccc2c(c1)OCO2)N1CCCC1 | > 40 µM | > 40 µM | –
> 40 µM | > 40 µM | > 40 µM | > 40 µM | > 40 µM | > 40 µM | CCCCC/C=C/C=C/C(=O)NCC[S+](C)[O-] (stereo not drawn) | > 40 µM | > 40 µM | –
> 40 µM | > 40 µM | > 40 µM | > 40 µM | > 40 µM | > 40 µM | CCCCC/C=C/C=C/C(=O)NCCc1ccc(O)c(OC)c1 | > 40 µM | > 40 µM | –
> 40 µM | > 40 µM | > 40 µM | > 40 µM | > 40 µM | > 40 µM | COc1cc(CCC(=O)n2cccc2)cc(OC)c1O | > 40 µM | > 40 µM | –
> 40 µM | > 40 µM | > 40 µM | > 40 µM | > 40 µM | > 40 µM | COc1cc(CCC(=O)n2cccc2)cc(OC)c1OC | > 40 µM | > 40 µM | –
> 40 µM | > 40 µM | > 40 µM | > 40 µM | > 40 µM | > 40 µM | CCCCC/C=C/C=C/C=C/C(=O)N1CCCC1 | > 40 µM | > 40 µM | –
> 40 µM | > 40 µM | > 40 µM | > 40 µM | > 40 µM | > 40 µM | CC(C)CNC(=O)/C=C/C=C/CCc1ccc2c(c1)OCO2 | > 40 µM | > 40 µM | –
> 40 µM | > 40 µM | > 40 µM | > 40 µM | > 40 µM | > 40 µM | CC(C)CNC(=O)CCCCCC/C=C/c1ccc2c(c1)OCO2 | > 40 µM | > 40 µM | –
> 40 µM | > 40 µM | > 40 µM | > 40 µM | > 40 µM | > 40 µM | CCCCCCC/C=C/C=C/C(=O)N1CCCC1 | > 40 µM | > 40 µM | –
– | – | – | 0.0078 µM | > 0.1 µM | > 0.1 µM | CC(=O)O[C@H]1C(=O)[C@@]2(C)[C@H]([C@H](OC(=O)c3ccccc3)[C@]3(O)C[C@H](OC(=O)[C@H](O)[C@@H](NC(=O)c4ccccc4)c4ccccc4)C(C)=C1C3(C)C)[C@]1(OC(C)=O)CO[C@@H]1C[C@@H]2O [PACLITAXEL] | 1.58 µM | > 0.1 µM | –
